Measurements reported in ChEMBL document CHEMBL1125331, “6-Hydroxy-3-n-propyl-2,3,4,5-tetrahydro-1H-3-benzazepine and analogs: new centrally acting 5-HT1A receptor agonists” (J Med Chem, 1992).
Several values for one entry are separate records, joined by “and”; a condition that tells them apart may be missing. Equal entries are not always repeated.

Columns and labels:
[1] = target: T1, 5-hydroxytryptamine receptor 1A (Rattus norvegicus, UniProt P19327); experiment: Inhibitory activity against 5-hydroxytryptamine 1A receptor in rats, using [3H]8-OH-DPAT as radioligand
T1 sequence (P19327 whole entry): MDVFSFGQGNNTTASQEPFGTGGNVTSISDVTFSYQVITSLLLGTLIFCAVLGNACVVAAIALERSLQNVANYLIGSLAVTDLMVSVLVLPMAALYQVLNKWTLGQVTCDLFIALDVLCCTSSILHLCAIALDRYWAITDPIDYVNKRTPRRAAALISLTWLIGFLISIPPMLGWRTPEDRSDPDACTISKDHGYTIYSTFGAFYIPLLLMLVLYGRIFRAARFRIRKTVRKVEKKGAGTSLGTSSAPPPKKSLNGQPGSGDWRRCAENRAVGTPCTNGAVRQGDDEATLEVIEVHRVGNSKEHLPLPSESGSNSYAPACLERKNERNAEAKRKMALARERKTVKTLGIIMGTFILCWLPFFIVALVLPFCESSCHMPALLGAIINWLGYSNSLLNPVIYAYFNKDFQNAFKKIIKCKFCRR
Outline: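 Rat whole-brain membranes (minus brainstem and cerebellum) in 50 mM Tris pH 8.0 with 120 mM NaCl, 4 mM CaCl2, 4 mM MgCl2 and 10 μM pargyline. Rapid filtration, then scintillation counting. Nonspecific binding defined with 10 μM 5-HT. IC50 by semi-log plot and linear regression.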

D(2) dopamine receptor = D(2) dopamine receptor (Rattus norvegicus, UniProt P61169); experiment: Inhibitory activity against Dopamine receptor D2 in rats using [3H]spiperone as radioligand
Outline: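 Rat striatal membranes in 50 mM potassium phosphate buffer pH 7.4 were incubated with 0.5 nM [3H]spiperone for 10 min at 37 °C. Specific binding was defined with 10 μM 6,7-ADTN.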

Rattus norvegicus [2] = experiment: Effect evaluated in vivo on 5-HTP accumulation in limbic system at a dose 25 umol/kg (s.c.); type: functional
Outline: (§1)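 Male Sprague-Dawley rats (200–300 g) were pretreated with reserpine 5 mg/kg sc 18 h before. Test compound was given sc at 5 mL/kg in neutral solution. 5-HT synthesis rate was indexed by […] 5-HTP accumulation after decarboxylase inhibition with NSD 1015, measured by HPLC-electrochemical detection. Dose-response used 4–6 dose levels, n = 4.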

Rattus norvegicus [3] = experiment: Effect evaluated in vivo on 5-HTP accumulation in limbic system at a dose 6.25 umol/kg (s.c.); type: functional; outline: as §1
Rattus norvegicus [4] = experiment: Effect evaluated in vivo on NE synthesis in NE-rich hemispheres at a 0.20 dose uM/kg(sc); type: functional
Outline: (§2)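 Rats pretreated with reserpine 5 mg/kg sc 18 h before received test compound sc at 5 mL/kg in neutral solution. After decarboxylase inhibition with NSD 1015, dopa accumulation in hemispheres (mainly cortex) was measured by HPLC-electrochemical detection as an index of NE synthesis. Dose-response used 4–6 dose levels, n = 4.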

Rattus norvegicus [5] = experiment: Effect evaluated in vivo on NE synthesis in NE-rich hemispheres at a 0.39 dose uM/kg(sc); type: functional; outline: as §2
Rattus norvegicus [6] = experiment: Effect evaluated in vivo on NE synthesis in NE-rich hemispheres at a 1.56 dose uM/kg(sc); type: functional; outline: as §2
Rattus norvegicus [7] = experiment: Effect evaluated in vivo on NE synthesis in NE-rich hemispheres at a 25 dose uM/kg(sc); type: functional; outline: as §2
Rattus norvegicus [8] = experiment: Effect evaluated in vivo on NE synthesis in NE-rich hemispheres at a 6.25d ose uM/kg(sc); type: functional; outline: as §2
Rattus norvegicus [9] = experiment: Effect evaluated in vivo on 5-HTP accumulation in corpus striatum at a dose 25 umol/kg (s.c.); type: functional
Outline: (§3)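 Male Sprague-Dawley rats (200–300 g) were pretreated with reserpine 5 mg/kg sc 18 h beforehand. Test drug was given at neutral pH, 5 mL/kg. Aromatic amino acid decarboxylase was blocked with NSD 1015. 5-HTP in the dissected brain region was assayed by HPLC with electrochemical detection.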

Rattus norvegicus [10] = experiment: Effect evaluated in vivo on 5-HTP accumulation in limbic system after subcutaneous administration; type: functional; details: sc; outline: as §3
Rattus norvegicus [11] = experiment: Effect evaluated in vivo on NE synthesis in NE-rich hemispheres after subcutaneous administration; type: functional; details: sc; outline: as §2
Rattus norvegicus [12] = experiment: Effect evaluated in vivo on 5-HTP accumulation in corpus striatum at a dose 6.25 umol/kg (s.c.); type: functional; outline: as §3
Rattus norvegicus [13] = experiment: Effect evaluated in vivo on 5-HTP accumulation in limbic system at a dose 0.20 umol/kg (s.c.); type: functional; outline: as §3
Rattus norvegicus [14] = experiment: Effect evaluated in vivo on 5-HTP accumulation in limbic system at a dose 0.39 umol/kg (s.c.); type: functional; outline: as §3
Rattus norvegicus [15] = experiment: Effect evaluated in vivo on 5-HTP accumulation in limbic system at a dose 1.56 umol/kg (s.c.); type: functional; outline: as §1
Rattus norvegicus [16] = experiment: Effect evaluated in vivo on 5-HTP accumulation in corpus striatum after subcutaneous administration; type: functional; details: sc; outline: as §3
Rattus norvegicus [17] = experiment: Effect evaluated in vivo on 5-HTP accumulation in corpus striatum at a dose 0.20 umol/kg (s.c.); type: functional; outline: as §3
Rattus norvegicus [18] = experiment: The compound was tested in vivo for locomotor activity in rats at 25 umol/kg after subcutaneous administration; type: functional
Outline: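 Male Sprague-Dawley rats received reserpine 5 mg/kg sc in the neck 18 h before testing. Test compound was given sc in the neck (n = 4). Rats were placed singly in photocell motility meters immediately after dosing, and counts were accumulated over 30 min (tests 9 a.m.–1 p.m.). Gross behaviour, including 5-HT syndrome, was observed throughout.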

Rattus norvegicus [19] = experiment: Effect evaluated in vivo on 5-HTP accumulation in corpus striatum at a dose 0.39 umol/kg (s.c.); type: functional; outline: as §3
Rattus norvegicus [20] = experiment: Effect evaluated in vivo on 5-HTP accumulation in limbic system at a dose 50 umol/kg (s.c.); type: functional; outline: as §1
Rattus norvegicus [21] = experiment: Effect evaluated in vivo on 5-HTP accumulation in corpus striatum at a dose 50 umol/kg (s.c.); type: functional; outline: as §3
Rattus norvegicus [22] = experiment: Effect evaluated in vivo on 5-HTP accumulation in NE-rich hemispheres at a 50 dose uM/kg(sc); type: functional; outline: as §3
Rattus norvegicus [23] = experiment: Effect evaluated in vivo on 5-HTP accumulation in NE-rich hemispheres at a 0.20 dose uM/kg(sc); type: functional; outline: as §3
Rattus norvegicus [24] = experiment: Effect evaluated in vivo on 5-HTP accumulation in NE-rich hemispheres at a 0.39 dose uM/kg(sc); type: functional; outline: as §3
Rattus norvegicus [25] = experiment: Effect evaluated in vivo on 5-HTP accumulation in corpus striatum at a dose 1.56 umol/kg (s.c.); type: functional; outline: as §3
Rattus norvegicus [26] = experiment: Effect evaluated in vivo on 5-HTP accumulation in corpus striatum at a dose 100 umol/kg (s.c.); type: functional; outline: as §3
Rattus norvegicus [27] = experiment: Effect evaluated in vivo on 5-HTP accumulation in limbic system at a dose 100 umol/kg (s.c.); type: functional; outline: as §1
Rattus norvegicus [28] = experiment: Effect evaluated in vivo on 5-HTP accumulation in NE-rich hemispheres at a 1.56 dose uM/kg(sc); type: functional; outline: as §3
Rattus norvegicus [29] = experiment: Effect evaluated in vivo on 5-HTP accumulation in NE-rich hemispheres at a 100 dose uM/kg(sc); type: functional; outline: as §3
Rattus norvegicus [30] = experiment: Effect evaluated in vivo on 5-HTP accumulation in NE-rich hemispheres at a 25 dose uM/kg(sc); type: functional; outline: as §3
Rattus norvegicus [31] = experiment: Effect evaluated in vivo on 5-HTP accumulation in limbic system at a dose 3.1 umol/kg (s.c.); type: functional; outline: as §1
Rattus norvegicus [32] = experiment: Effect evaluated in vivo on 5-HTP accumulation in NE-rich hemispheres at a 0.78 dose uM/kg(sc); type: functional; outline: as §3
Rattus norvegicus [33] = experiment: Effect evaluated in vivo on 5-HTP accumulation in corpus striatum at a dose 12.5 umol/kg (s.c.); type: functional; outline: as §3
Rattus norvegicus [34] = experiment: Effect evaluated in vivo on 5-HTP accumulation in corpus striatum at a dose 3.1 umol/kg (s.c.); type: functional; outline: as §3
Rattus norvegicus [35] = experiment: Effect evaluated in vivo on 5-HTP accumulation in limbic system at a dose 0.78 umol/kg (s.c.); type: functional; outline: as §3
Rattus norvegicus [36] = experiment: Effect evaluated in vivo on 5-HTP accumulation in limbic system at a dose 12.5 umol/kg (s.c.); type: functional; outline: as §1
Rattus norvegicus [37] = experiment: Effect evaluated in vivo on 5-HTP accumulation in NE-rich hemispheres at a 12.5 dose uM/kg(sc); type: functional; outline: as §3
Rattus norvegicus [38] = experiment: Effect evaluated in vivo on 5-HTP accumulation in NE-rich hemispheres at a 3.1 dose uM/kg(sc); type: functional; outline: as §3
Rattus norvegicus [39] = experiment: Effect evaluated in vivo on 5-HTP accumulation in corpus striatum at a dose 0.78 umol/kg (s.c.); type: functional; outline: as §3
Rattus norvegicus [40] = experiment: The compound was tested in vivo for locomotor activity in rats at 0.2 umol/kg after subcutaneous administration
Rattus norvegicus [41] = experiment: Effect evaluated in vivo on DA synthesis in limbic system at ED50 umol/kg after peroral administration; type: functional
Outline: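 Oral dosing in male Sprague-Dawley rats (200–300 g) pretreated with reserpine 5 mg/kg sc 18 h before. After decarboxylase inhibition with NSD 1015, brain 5-HTP or dopa accumulation (HPLC-electrochemical detection) indexed 5-HT synthesis, DA synthesis (limbic) or NE synthesis (hemispheres, mainly cortex).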

Rattus norvegicus [42] = experiment: Effect evaluated in vivo on DA synthesis in limbic system at ED50 umol/kg after subcutaneous administration; type: functional
Outline: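 Male Sprague-Dawley rats (200–300 g) pretreated with reserpine (5 mg/kg sc, 18 h before), then given the test drug sc; neutral solutions at 5 mL/kg. Dopa accumulation after decarboxylase inhibition with NSD 1015 indexes DA synthesis rate in limbic tissue, assayed by HPLC with electrochemical detection.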

Rattus norvegicus [43] = experiment: Effect evaluated in vivo on 5-HT synthesis in limbic system at ED50 umol/kg after subcutaneous administration; details: sc

D(2) dopamine receptor, sequence (P61169 whole entry): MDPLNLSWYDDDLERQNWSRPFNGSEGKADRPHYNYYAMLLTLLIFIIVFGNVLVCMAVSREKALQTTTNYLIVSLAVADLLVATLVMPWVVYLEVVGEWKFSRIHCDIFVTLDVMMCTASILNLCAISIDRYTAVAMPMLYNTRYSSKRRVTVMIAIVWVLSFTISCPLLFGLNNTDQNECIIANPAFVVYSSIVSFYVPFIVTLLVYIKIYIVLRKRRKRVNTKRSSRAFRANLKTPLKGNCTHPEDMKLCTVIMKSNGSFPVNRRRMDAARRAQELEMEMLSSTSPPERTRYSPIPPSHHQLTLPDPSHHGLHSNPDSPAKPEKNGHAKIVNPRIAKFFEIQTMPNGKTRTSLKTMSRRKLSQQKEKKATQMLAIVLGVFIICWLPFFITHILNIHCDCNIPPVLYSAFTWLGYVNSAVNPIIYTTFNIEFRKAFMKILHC

CCCN1CCc2cccc(O)c2CC1
IC50 [1]: 0.081 µM | IC50 (D(2) dopamine receptor): > 100 µM | Control (Rattus norvegicus [2]): 76% | Control (Rattus norvegicus [3]): 51% | Control (Rattus norvegicus [4]): 115% | Control (Rattus norvegicus [5]): 129% | Control (Rattus norvegicus [6]): 73% | Control (Rattus norvegicus [7]): 72% | Control (Rattus norvegicus [8]): 53% | Control (Rattus norvegicus [9]): 75% | ED50 (Rattus norvegicus [10]): 1.3 µmol/kg | ED50 (Rattus norvegicus [11]): 1.4 µmol/kg | Control (Rattus norvegicus [12]): 67% | Control (Rattus norvegicus [13]): 117% | Control (Rattus norvegicus [14]): 129% | Control (Rattus norvegicus [15]): 70% | ED50 (Rattus norvegicus [16]): 2.2 µmol/kg | Control (Rattus norvegicus [17]): 125% | Locomotor activity (Rattus norvegicus [18]): 102 | Control (Rattus norvegicus [19]): 135%

CCCCN1CCc2ccc(O)cc2CC1
Control (Rattus norvegicus [20]): 119% | Control (Rattus norvegicus [21]): 106% | Control (Rattus norvegicus [22]): 114%

CCCN1CCc2ccc(O)cc2CC1
IC50 (D(2) dopamine receptor): 10 µM | Control (Rattus norvegicus [2]): 105% | Control (Rattus norvegicus [23]): 128% | Control (Rattus norvegicus [24]): 119% | Control (Rattus norvegicus [25]): 110% | Control (Rattus norvegicus [26]): 77% | Control (Rattus norvegicus [9]): 107% | Control (Rattus norvegicus [13]): 122% | Control (Rattus norvegicus [14]): 121% | Control (Rattus norvegicus [15]): 80% | Control (Rattus norvegicus [27]): 81% | Control (Rattus norvegicus [28]): 114% | Control (Rattus norvegicus [29]): 78% | Control (Rattus norvegicus [30]): 113% | Control (Rattus norvegicus [17]): 118% | Control (Rattus norvegicus [19]): 106%

COc1cccc2c1CCN(C)CC2
IC50 [1]: 0.48 µM | IC50 (D(2) dopamine receptor): 2.3 µM | Control (Rattus norvegicus [31]): 108% | Control (Rattus norvegicus [20]): 67% | Control (Rattus norvegicus [23]): 126% | Control (Rattus norvegicus [32]): 81% | Control (Rattus norvegicus [33]): 74% | Control (Rattus norvegicus [34]): 89% | Control (Rattus norvegicus [21]): 72% | Control (Rattus norvegicus [13]): 110% | Control (Rattus norvegicus [35]): 93% | Control (Rattus norvegicus [36]): 86% | Control (Rattus norvegicus [37]): 76% | Control (Rattus norvegicus [38]): 93% | Control (Rattus norvegicus [22]): 80% | Control (Rattus norvegicus [17]): 98% | Control (Rattus norvegicus [39]): 97% | Locomotor activity (Rattus norvegicus [40]): 8

CCCN(CCC)C1CCc2cccc(O)c2C1 (stereo unspecified) [8-OH-DPAT]
ED50 (Rattus norvegicus [41]): 3 µM/kg and 7.9 µM/kg and 7.6 µM/kg | ED50 (Rattus norvegicus [42]): 0.052 µM/kg and 0.063 µM/kg | ED50 (Rattus norvegicus [43]): 0.052 µmol/kg | Locomotor activity (Rattus norvegicus [40]): 66
